Values belong to the molecule of their own block, whether it stands above or below them. Residues, ends and D or L forms follow the SMILES beside them.
Assays:
[1] = target: T1, B2 bradykinin receptor (Homo sapiens, UniProt P30411); assay: Binding affinity towards human cloned Bradykinin receptor B2 expressed in CHO cells by [3H]bradykinin displacement.; format: cell-based
T1 sequence (P30411 whole entry): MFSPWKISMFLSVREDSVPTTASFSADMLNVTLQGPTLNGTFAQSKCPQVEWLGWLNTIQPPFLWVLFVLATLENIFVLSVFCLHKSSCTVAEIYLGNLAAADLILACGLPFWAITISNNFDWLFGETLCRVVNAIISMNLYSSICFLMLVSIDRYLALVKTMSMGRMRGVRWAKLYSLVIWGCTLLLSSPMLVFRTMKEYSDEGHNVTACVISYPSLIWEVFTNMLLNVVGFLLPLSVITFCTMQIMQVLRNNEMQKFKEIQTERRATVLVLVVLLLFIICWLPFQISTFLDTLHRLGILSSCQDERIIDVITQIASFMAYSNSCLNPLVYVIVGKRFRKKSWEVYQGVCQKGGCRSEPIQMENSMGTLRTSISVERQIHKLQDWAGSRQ
How it was run: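 Membranes from stably transfected CHO cells, scraped into 20 mM TES (pH 6.8) with 1 mM 1,10-phenanthroline, 140 μg/mL bacitracin and 0.1% BSA, then pelleted at 40000g for 15 min. Filtered through PEI-soaked GF/B filters and counted by scintillation. Means of ≥3 experiments in duplicate.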

[2] = species on record: Homo sapiens; assay: (§1) Ability of Compound (Agonist) to contract isolated human umbilical vein in presence of inhibitor.; format: functional
[3] = species on record: Homo sapiens; assay: Ability of Compound (Agonist) to contract isolated human umbilical vein in absence of inhibitor.; format: functional
[4] = species on record: Homo sapiens; assay: as §1; format: functional, organism-based; conditions: read-out: pA2 (converted)

Ki [1]: 18600 nM
Molecule: N=C(N)NCCC[C@@H](N)C(=O)N[C@@H](CCCNC(=N)N)C(=O)N1CCC[C@H]1C(=O)N1CC(O)C[C@H]1C(=O)NCC(=O)N[C@@H](Cc1cccs1)C(=O)N[C@@H](CO)C(=O)N[C@H]1CCCN(CC(=O)N[C@@H](CCCNC(=N)N)C(=O)O)C1=O (some centres not stated)

Ki ([1]; cho): 140 nM
Molecule: NC(N)=NCCC[C@@H](N)C(=O)N[C@@H](CCCN=C(N)N)C(=O)N1CCC[C@H]1C(=O)N1CC(O)C[C@H]1C(=O)NCC(=O)N[C@@H](Cc1cccs1)C(=O)N[C@@H](CO)C(=O)N[C@@H]1CCc2cccc3c2N(C1=O)[C@@H](C(=O)N[C@H](CCCN=C(N)N)C(=O)O)C3 (some centres not stated)

Ki [1]: 1030 nM
Molecule: N=C(N)NCCC[C@@H](N)C(=O)N[C@@H](CCCNC(=N)N)C(=O)N1CCC[C@H]1C(=O)N1CC(O)C[C@H]1C(=O)NCC(=O)N[C@@H](Cc1cccs1)C(=O)N[C@@H](CO)C(=O)N[C@H]1CCN(CC(=O)N[C@@H](CCCNC(=N)N)C(=O)O)C1=O (some centres not stated)

Ki ([1]; cho): 160 nM
Molecule: NC(N)=NCCC[C@@H](N)C(=O)N[C@@H](CCCN=C(N)N)C(=O)N1CCC[C@H]1C(=O)N1CC(O)C[C@H]1C(=O)NCC(=O)N[C@@H](Cc1cccs1)C(=O)N[C@@H](CO)C(=O)N[C@H]1CCc2cccc3c2N(C1=O)[C@@H](C(=O)N[C@H](CCCN=C(N)N)C(=O)O)C3 (some centres not stated)

Ki [1]: 14 nM
Molecule: NC(N)=NCCC[C@@H](N)C(=O)N[C@@H](CCCN=C(N)N)C(=O)N1CCC[C@H]1C(=O)N1CC(O)C[C@H]1C(=O)NCC(=O)N[C@@H](Cc1cccs1)C(=O)N[C@@H](CO)C(=O)N[C@]1(Cc2ccccc2)C(=O)C(Cc2ccccc2)N(CC(=O)N[C@@H](CCCN=C(N)N)C(=O)O)C1=O (some centres not stated)

Ki [1]: 770 nM
Molecule: NC(N)=NCCC[C@@H](N)C(=O)N[C@@H](CCCN=C(N)N)C(=O)N1CCC[C@H]1C(=O)N1CC(O)C[C@H]1C(=O)NCC(=O)N[C@@H](Cc1cccs1)C(=O)N[C@@H](CO)C(=O)N[C@@H]1CCCCN(CC(=O)N[C@@H](CCCN=C(N)N)C(=O)O)C1=O (some centres not stated)

Ki [1]: 520 nM
Molecule: N=C(N)NCCC[C@@H](N)C(=O)N[C@@H](CCCNC(=N)N)C(=O)N1CCC[C@H]1C(=O)N1CC(O)C[C@H]1C(=O)NCC(=O)N[C@@H](Cc1cccs1)C(=O)N[C@@H](CO)C(=O)N[C@H]1CCCCN(CC(=O)N[C@@H](CCCNC(=N)N)C(=O)O)C1=O (some centres not stated)

Molecule: Cc1ccc2c(c1)SC[C@@H](NC(=O)[C@H](CO)NC(=O)[C@H](Cc1cccs1)NC(=O)CNC(=O)[C@@H]1C[C@@H](O)CN1C(=O)[C@@H]1CCCN1C(=O)[C@H](CCCNC(=N)N)NC(=O)[C@H](N)CCCNC(=N)N)C(=O)N2CC(=O)N[C@@H](CCCNC(=N)N)C(=O)O [listing 1 of 2 here]
pD2 [2]: 7.4
pD2 [3]: 7.3

Molecule: N=C(N)NCCC[C@@H](N)C(=O)N[C@@H](CCCNC(=N)N)C(=O)N1CCC[C@H]1C(=O)N1C[C@H](O)C[C@H]1C(=O)NCC(=O)N[C@@H](Cc1cccs1)C(=O)N[C@@H](CO)C(=O)N[C@@H]1CSc2ccccc2N(CC(=O)N[C@@H](CCCNC(=N)N)C(=O)O)C1=O [listing 1 of 2 here]
pD2 [2]: 6.8
pD2 [3]: 6.7

Molecule: N=C(N)NCCC[C@H](NC(=O)CN1C(=O)[C@H](NC(=O)[C@H](CO)NC(=O)[C@H](Cc2cccs2)NC(=O)CNC(=O)[C@@H]2C[C@@H](O)CN2C(=O)[C@@H]2CCCN2C(=O)[C@H](CCCNC(=N)N)NC(=O)[C@@H](N)CCCCN)CSc2ccccc21)C(=O)O [listing 1 of 2 here]
pD2 [2]: 7.1
pD2 [3]: 7

Molecule: N=C(N)NCCC[C@@H](N)C(=O)N[C@@H](CCCNC(=N)N)C(=O)N1CCC[C@H]1C(=O)N1C[C@H](O)C[C@H]1C(=O)NCC(=O)N[C@@H](Cc1cccs1)C(=O)N[C@@H](CO)C(=O)N[C@@H]1COc2ccccc2N(CC(=O)N[C@@H](CCCNC(=N)N)C(=O)O)C1=O [listing 1 of 2 here]
pD2 [3]: 5.1

Ki [1]: 2.5 nM
Molecule: N=C(N)NCCC[C@@H](N)C(=O)N[C@@H](CCCNC(=N)N)C(=O)N1CCC[C@H]1C(=O)N1C[C@H](O)C[C@H]1C(=O)NCC(=O)N[C@@H](Cc1cccs1)C(=O)N[C@@H](CO)C(=O)N[C@@H]1COc2ccccc2N(CC(=O)N[C@@H](CCCNC(=N)N)C(=O)O)C1=O [listing 2 of 2 here]

Ki [1]: 0.7 nM
Molecule: N=C(N)NCCC[C@@H](N)C(=O)N[C@@H](CCCNC(=N)N)C(=O)N1CCC[C@H]1C(=O)N1C[C@H](O)C[C@H]1C(=O)NCC(=O)N[C@@H](Cc1cccs1)C(=O)N[C@@H](CO)C(=O)N[C@@H]1CSc2ccccc2N(CC(=O)N[C@@H](CCCNC(=N)N)C(=O)O)C1=O [listing 2 of 2 here]

Molecule: H-RPPGFSPFR-OH [BRADYKININ]
pD2 [2]: 7.9
pD2 [3]: 7.4

Ki ([1]; cho): 86 nM
Molecule: NC(N)=NCCC[C@@H](N)C(=O)N[C@@H](CCCN=C(N)N)C(=O)N1CCC[C@H]1C(=O)N1C[C@H](O)C[C@H]1C(=O)NCC(=O)N[C@@H](Cc1cccs1)C(=O)N[C@@H](CO)C(=O)NC1N=C(c2ccccc2)c2ccccc2N(CC(=O)N[C@@H](CCCN=C(N)N)C(=O)O)C1=O (stereo in doubt; 34)

Ki ([1]; cho): 1040 nM
Molecule: NC(N)=NCCC[C@@H](N)C(=O)N[C@@H](CCCN=C(N)N)C(=O)N1CCC[C@H]1C(=O)N1C[C@H](O)C[C@H]1C(=O)NCC(=O)N[C@@H](Cc1cccs1)C(=O)N[C@@H](CO)C(=O)NC1N=C(c2ccccc2)c2ccccc2N(CC(=O)N[C@@H](CCCN=C(N)N)C(=O)O)C1=O (stereo in doubt; 35)

Ki [1]: 4900 nM
Molecule: N=C(N)NCCC[C@@H](N)C(=O)N[C@@H](CCCNC(=N)N)C(=O)N1CCC[C@H]1C(=O)N1CC(O)C[C@H]1C(=O)NCC(=O)N[C@@H](Cc1cccs1)C(=O)N[C@@H](CO)C(=O)N[C@@H]1CCN(CC(=O)N[C@@H](CCCNC(=N)N)C(=O)O)C1=O (some centres not stated)

Ki [1]: 2070 nM
Molecule: NC(N)=NCCC[C@@H](N)C(=O)N[C@@H](CCCN=C(N)N)C(=O)N1CCC[C@H]1C(=O)N1CC(O)C[C@H]1C(=O)NCC(=O)N[C@@H](Cc1cccs1)C(=O)N[C@@H](CO)C(=O)N[C@@H]1CCN([C@@H](Cc2ccccc2)C(=O)N[C@@H](CCCN=C(N)N)C(=O)O)C1=O (some centres not stated)

Ki [1]: 6 nM
Molecule: Cc1ccc2c(c1)SC[C@@H](NC(=O)[C@H](CO)NC(=O)[C@H](Cc1cccs1)NC(=O)CNC(=O)[C@@H]1C[C@@H](O)CN1C(=O)[C@@H]1CCCN1C(=O)[C@H](CCCNC(=N)N)NC(=O)[C@H](N)CCCNC(=N)N)C(=O)N2CC(=O)N[C@@H](CCCNC(=N)N)C(=O)O [listing 2 of 2 here]

Molecule: N=C(N)NCCC[C@@H](N)C(=O)N[C@@H](CCCNC(=N)N)C(=O)N1CCC[C@H]1C(=O)N1C[C@H](O)C[C@H]1C(=O)NCC(=O)N[C@@H](Cc1cccs1)C(=O)N[C@@H](CO)C(=O)N1Cc2ccccc2C[C@@H]1C(=O)N1[C@H](C(=O)N[C@@H](CCCNC(=N)N)C(=O)O)C[C@@H]2CCCC[C@@H]21 [ICATIBANT]
Kb [4]: 6.31 nM

Ki [1]: 0.07 nM
Molecule: N=C(N)NCCC[C@H](NC(=O)CN1C(=O)[C@H](NC(=O)[C@H](CO)NC(=O)[C@H](Cc2cccs2)NC(=O)CNC(=O)[C@@H]2C[C@@H](O)CN2C(=O)[C@@H]2CCCN2C(=O)[C@H](CCCNC(=N)N)NC(=O)[C@@H](N)CCCCN)CSc2ccccc21)C(=O)O [listing 2 of 2 here]

Molecule: COc1ccc(C[C@@H](CN[C@@H](CCCN=C(N)N)C(=O)O)NC(=O)[C@@H]2CCCN2C(=O)[C@H](CO)NC(=O)[C@H](Cc2cccs2)NC(=O)CNC(=O)[C@@H]2C[C@@H](O)CN2C(=O)[C@@H]2CCCN2C(=O)[C@@H](N)CCCN=C(N)N)cc1 (HELM PEPTIDE1{R.P.[Hyp].G.[O=C([C@H](Cc1cccs1)N[*:1])[*:2]].S.P.[COc1ccc(C[C@@H](CN[C@@H](CCCN=C(N)N)C(=O)O)N[*:1])cc1]}$$$$V2.0)
pD2 [2]: 7.1
pD2 [3]: 6.9
